The target in data set [1] is Metabotropic glutamate receptor 8 (Rattus norvegicus) (UniProt P70579). In words: Allosteric modulation of rat mGlu8 receptor expressed in HEK cells co-expressing GIRK1/2 assessed as change in glutamate-induced thallium flux preincubated for 2.5 mins followed by glutamate addition by FluoZin-2-AM dye based fluorescence assay. The format is cell-based. The gist of the method:
(§1)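 HEK cells expressing GIRK1/2 plus rat mGlu2, mGlu3, mGlu7 or mGlu8, plated at 15,000 cells/well. Thallium flux was read with a double addition: 10 μM compound, then 2.5 min later a full agonist concentration-response. The agonist was glutamate, or L-AP4 for mGlu7. A left shift of more than 2-fold counted as potentiation. A right shift of more than 2-fold, or a ≥75% drop in maximum response, counted as antagonism.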

The target in another data set is Cytochrome P450 2C9 (Homo sapiens, UniProt P11712). In words: Inhibition of CYP2C9 in human liver microsomes using diclofenac as substrate preincubated for 15 mins followed by substrate addition and measured after 8 mins by LC-MS/MS analysis. The format is ADME. In general terms: Liver microsomes are vesicles of endoplasmic reticulum, rich in cytochrome P450 enzymes.
Cytochrome P450 2C9, sequence (P11712 whole entry): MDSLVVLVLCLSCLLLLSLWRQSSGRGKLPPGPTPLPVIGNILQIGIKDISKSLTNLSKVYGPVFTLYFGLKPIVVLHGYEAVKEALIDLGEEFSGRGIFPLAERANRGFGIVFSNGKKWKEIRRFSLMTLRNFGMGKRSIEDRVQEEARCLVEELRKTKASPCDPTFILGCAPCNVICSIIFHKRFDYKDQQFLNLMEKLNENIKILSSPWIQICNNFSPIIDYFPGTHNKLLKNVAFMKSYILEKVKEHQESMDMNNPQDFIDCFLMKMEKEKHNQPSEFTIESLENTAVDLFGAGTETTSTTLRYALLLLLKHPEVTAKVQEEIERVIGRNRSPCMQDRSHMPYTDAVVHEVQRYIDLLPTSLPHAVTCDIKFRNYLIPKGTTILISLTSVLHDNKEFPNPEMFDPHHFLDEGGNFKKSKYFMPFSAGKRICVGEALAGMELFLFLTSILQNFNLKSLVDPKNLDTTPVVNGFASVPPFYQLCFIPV

The target in data set [2] is Metabotropic glutamate receptor 3 (Rattus norvegicus) (UniProt P31422). In words: Allosteric modulation of rat mGlu3 receptor expressed in HEK cells co-expressing GIRK1/2 assessed as change in glutamate-induced thallium flux preincubated for 2.5 mins followed by glutamate addition by FluoZin-2-AM dye based fluorescence assay. The format is cell-based. The gist of the method:
as §1

Data set [3] deals with P-gp. Description: Efflux ratio of permeability in MDCK cells harboring P-gp. The format is ADME, cell-based, Canis lupus familiaris. Particulars: dog, MDCK-MDR1.
Data set [4] deals with Metabotropic glutamate receptor 2 (Rattus norvegicus) (UniProt P31421). Description: Allosteric modulation of rat mGlu2 receptor expressed in HEK cells co-expressing GIRK1/2 assessed as change in glutamate-induced thallium flux preincubated for 2.5 mins followed by glutamate addition by FluoZin-2-AM dye based fluorescence assay. The format is cell-based. The gist of the method: as §1
Metabotropic glutamate receptor 2 (Rattus norvegicus), sequence (P31421 19-872 limits assumed): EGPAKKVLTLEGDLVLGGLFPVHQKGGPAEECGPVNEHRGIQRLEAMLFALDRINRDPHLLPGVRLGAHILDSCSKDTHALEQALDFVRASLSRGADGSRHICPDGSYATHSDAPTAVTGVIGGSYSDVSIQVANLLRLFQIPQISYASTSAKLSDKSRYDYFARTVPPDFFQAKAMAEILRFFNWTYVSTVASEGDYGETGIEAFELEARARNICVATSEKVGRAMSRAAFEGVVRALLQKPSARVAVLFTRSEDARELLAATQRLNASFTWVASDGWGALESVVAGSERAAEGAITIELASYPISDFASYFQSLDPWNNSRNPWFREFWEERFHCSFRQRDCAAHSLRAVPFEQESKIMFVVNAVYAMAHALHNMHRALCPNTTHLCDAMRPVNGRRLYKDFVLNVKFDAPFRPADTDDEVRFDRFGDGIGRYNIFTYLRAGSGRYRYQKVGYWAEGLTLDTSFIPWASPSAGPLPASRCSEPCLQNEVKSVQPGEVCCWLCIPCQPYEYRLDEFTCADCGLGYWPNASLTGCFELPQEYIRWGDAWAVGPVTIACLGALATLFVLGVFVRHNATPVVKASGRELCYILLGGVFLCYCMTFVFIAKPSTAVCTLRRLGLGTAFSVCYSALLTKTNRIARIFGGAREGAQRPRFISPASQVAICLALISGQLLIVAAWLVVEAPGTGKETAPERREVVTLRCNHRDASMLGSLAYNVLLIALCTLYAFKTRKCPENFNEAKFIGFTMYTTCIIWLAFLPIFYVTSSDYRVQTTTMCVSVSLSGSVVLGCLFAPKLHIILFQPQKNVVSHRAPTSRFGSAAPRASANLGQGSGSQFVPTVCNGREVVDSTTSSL

Data set [5] deals with Metabotropic glutamate receptor 1 (Homo sapiens) (UniProt Q13255). In words: Allosteric modulation of human mGlu1 receptor assessed as change in glutamate-induced calcium mobilization at 10 uM preincubated for 2.5 mins followed by glutamate addition by Fluo-4-AM dye based fluorescence assay. The format is functional. The gist of the method:
(§2)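 Human mGlu1 and rat mGlu5 tested by calcium mobilization with a double addition. 10 μM compound was added, then 2.5 min later a full glutamate concentration range. A left shift of more than 2-fold was scored as potentiation. A right shift of more than 2-fold, or a depression of the maximum response by at least 75%, was scored as antagonism.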
On the technique in general: A change in cytosolic calcium serves as a functional read-out for many receptors and channels.

In data set [6] the test system is P-gp. Description: Permeability from apical to basolateral side in MDCK cells harboring P-gp. The format is ADME, cell-based, Canis lupus familiaris. Particulars: dog, MDCK-MDR1; read-out: permeability.
The nature of data set [7]: MRT in rat administered as iv cassette dose. The format is ADME, organism-based. Particulars: in vivo. The gist of the method: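 IV cassette in male Sprague-Dawley rats (~300 g, n = 1 per experiment), cannulated in carotid artery and jugular vein and acclimated about one week. Plasma clearance, Vss, t1/2 and MRT were derived.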
Data set [8] has as its target Metabotropic glutamate receptor 5 (Rattus norvegicus) (UniProt P31424). In words: Allosteric modulation of rat mGlu5 receptor assessed as change in glutamate-induced calcium mobilization at 10 uM preincubated for 2.5 mins followed by glutamate addition by Fluo-4-AM dye based fluorescence assay. The format is functional. The gist of the method: as §2
Data set [9] has as its target T1, Adenosine receptor A3 (Homo sapiens) (UniProt P0DMS8).
T1 sequence (whole entry): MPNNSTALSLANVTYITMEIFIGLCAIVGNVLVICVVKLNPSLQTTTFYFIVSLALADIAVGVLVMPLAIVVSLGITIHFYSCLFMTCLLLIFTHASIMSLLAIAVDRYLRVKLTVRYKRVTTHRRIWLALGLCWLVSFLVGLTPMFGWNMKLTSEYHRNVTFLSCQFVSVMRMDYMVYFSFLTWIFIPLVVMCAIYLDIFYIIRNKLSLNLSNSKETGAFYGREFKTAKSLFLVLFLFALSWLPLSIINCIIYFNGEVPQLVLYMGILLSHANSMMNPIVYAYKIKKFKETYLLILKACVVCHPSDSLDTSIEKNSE
Description: Displacement of [125I]AB-MECA from recombinant human A3 receptor at 10 uM after 120 mins by scintillation counting method relative to control. Background: Loss of bound radioactivity is the signal in a displacement assay; it reports binding, not function.

The nature of data set [10]: Unbound drug level in brain of Sprague-Dawley rat model of haloperidol-induced catalepsy at 10 mg/kg, po. The format is ADME, organism-based. Conditions: in vivo. The gist of the method:
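Male Sprague-Dawley rats given haloperidol 0.75 mg/kg i.p., then returned to cages for 60 min. Compound 10 mg/kg was dosed orally 30 min before catalepsy testing. Plasma, brain and CSF were then assayed, and free levels reported.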

A short description of data set [11]: Cmax in rat at 15 mg/kg, po qd for 4 days measured on day 4 post dose. Conditions: in vivo.
Data set [12] is described as follows: AUC in rat at 15 mg/kg, po qd for 4 days measured on day 1 post dose. Particulars: in vivo.
Data set [13] in a line: AUC in rat at 15 mg/kg, po qd for 4 days measured on day 4 post dose. Conditions: in vivo.
Data set [14] is described as follows: Cmax in rat at 15 mg/kg, po qd for 4 days measured on day 1 post dose. Particulars: in vivo.
Data set [15] concerns the target T2, AhR (read out as CYP1A2 induction) (Homo sapiens, UniProt P35869).
T2 sequence (P35869 whole entry): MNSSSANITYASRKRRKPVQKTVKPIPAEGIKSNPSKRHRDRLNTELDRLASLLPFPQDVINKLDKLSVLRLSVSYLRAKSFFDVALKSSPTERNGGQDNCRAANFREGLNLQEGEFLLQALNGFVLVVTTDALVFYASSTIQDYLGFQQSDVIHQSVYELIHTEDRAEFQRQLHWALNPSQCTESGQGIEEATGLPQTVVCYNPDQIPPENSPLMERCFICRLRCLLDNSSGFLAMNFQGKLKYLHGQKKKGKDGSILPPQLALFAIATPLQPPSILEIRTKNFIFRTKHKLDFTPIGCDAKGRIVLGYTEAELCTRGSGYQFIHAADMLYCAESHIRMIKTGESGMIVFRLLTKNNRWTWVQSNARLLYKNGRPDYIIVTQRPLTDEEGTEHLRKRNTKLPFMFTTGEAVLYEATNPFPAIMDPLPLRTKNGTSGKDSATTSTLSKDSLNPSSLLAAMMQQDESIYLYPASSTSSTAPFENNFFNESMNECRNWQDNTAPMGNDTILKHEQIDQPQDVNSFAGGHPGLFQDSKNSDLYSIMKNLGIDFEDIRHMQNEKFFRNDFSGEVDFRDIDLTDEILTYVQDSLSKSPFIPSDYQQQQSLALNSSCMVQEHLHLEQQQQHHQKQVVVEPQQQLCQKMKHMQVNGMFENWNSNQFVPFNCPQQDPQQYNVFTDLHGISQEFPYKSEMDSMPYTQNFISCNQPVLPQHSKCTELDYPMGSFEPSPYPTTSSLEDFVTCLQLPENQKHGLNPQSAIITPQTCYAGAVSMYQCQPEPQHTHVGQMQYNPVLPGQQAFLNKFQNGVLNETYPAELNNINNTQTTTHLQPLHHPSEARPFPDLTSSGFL
In words: Activation of AhR (unknown origin) assessed as CYP1A2 induction relative to control. The format is ADME. Particulars: read-out: FC.

By IC50 is commonly meant the concentration at which inhibition is half-maximal. The low end stands for greater potency in that assay, the high end for weaker potency in that assay. Usually efflux ratio stands for the permeability from basolateral to apical divided by that in the opposite direction, in the common usage. Broadly, the MRT is a mean duration of stay, worked out from the concentration-time curve. The term inhibition denotes the relative decrease from the control value, in per cent. Broadly, the Cmax is the highest concentration seen after dosing. As usually defined, the AUC is concentration integrated over time. A lower AUC goes with less exposure.

Calls of active or inactive are those of the source. No cut-off for these calls is given here. A value given as a limit tells only on which side of the number the result lay.

Metabotropic glutamate receptor 5 (Rattus norvegicus), sequence (P31424 21-1203 limits assumed): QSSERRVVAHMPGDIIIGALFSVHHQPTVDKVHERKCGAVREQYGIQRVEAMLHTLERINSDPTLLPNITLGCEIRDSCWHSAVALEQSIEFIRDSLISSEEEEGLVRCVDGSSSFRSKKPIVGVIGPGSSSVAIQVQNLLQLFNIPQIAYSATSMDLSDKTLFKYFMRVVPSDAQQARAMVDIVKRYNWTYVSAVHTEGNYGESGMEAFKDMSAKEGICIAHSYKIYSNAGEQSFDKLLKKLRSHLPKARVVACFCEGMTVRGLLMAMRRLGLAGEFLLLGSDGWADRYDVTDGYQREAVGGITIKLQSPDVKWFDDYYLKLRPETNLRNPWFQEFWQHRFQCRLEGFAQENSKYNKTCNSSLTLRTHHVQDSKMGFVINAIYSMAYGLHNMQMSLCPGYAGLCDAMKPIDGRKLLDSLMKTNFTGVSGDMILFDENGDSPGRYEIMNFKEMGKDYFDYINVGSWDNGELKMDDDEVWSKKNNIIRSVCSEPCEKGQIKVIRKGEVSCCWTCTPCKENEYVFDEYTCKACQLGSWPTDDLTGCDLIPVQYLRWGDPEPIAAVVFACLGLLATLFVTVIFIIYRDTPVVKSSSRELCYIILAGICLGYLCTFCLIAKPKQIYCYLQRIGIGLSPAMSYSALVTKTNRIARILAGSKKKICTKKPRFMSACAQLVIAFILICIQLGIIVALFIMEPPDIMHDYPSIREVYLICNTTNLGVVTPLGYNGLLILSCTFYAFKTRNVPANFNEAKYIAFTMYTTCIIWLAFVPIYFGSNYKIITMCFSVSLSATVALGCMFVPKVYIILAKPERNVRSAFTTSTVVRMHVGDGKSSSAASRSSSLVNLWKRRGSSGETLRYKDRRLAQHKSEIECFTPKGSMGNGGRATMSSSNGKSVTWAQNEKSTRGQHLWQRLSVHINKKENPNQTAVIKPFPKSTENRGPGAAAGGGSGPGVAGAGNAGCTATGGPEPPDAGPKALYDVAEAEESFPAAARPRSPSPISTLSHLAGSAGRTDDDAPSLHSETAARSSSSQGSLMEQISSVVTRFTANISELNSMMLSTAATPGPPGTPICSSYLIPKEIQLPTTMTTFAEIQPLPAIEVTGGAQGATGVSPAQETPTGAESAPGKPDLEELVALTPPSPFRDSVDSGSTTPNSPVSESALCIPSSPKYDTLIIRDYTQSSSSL
Metabotropic glutamate receptor 8 (Rattus norvegicus), sequence (P70579 whole entry): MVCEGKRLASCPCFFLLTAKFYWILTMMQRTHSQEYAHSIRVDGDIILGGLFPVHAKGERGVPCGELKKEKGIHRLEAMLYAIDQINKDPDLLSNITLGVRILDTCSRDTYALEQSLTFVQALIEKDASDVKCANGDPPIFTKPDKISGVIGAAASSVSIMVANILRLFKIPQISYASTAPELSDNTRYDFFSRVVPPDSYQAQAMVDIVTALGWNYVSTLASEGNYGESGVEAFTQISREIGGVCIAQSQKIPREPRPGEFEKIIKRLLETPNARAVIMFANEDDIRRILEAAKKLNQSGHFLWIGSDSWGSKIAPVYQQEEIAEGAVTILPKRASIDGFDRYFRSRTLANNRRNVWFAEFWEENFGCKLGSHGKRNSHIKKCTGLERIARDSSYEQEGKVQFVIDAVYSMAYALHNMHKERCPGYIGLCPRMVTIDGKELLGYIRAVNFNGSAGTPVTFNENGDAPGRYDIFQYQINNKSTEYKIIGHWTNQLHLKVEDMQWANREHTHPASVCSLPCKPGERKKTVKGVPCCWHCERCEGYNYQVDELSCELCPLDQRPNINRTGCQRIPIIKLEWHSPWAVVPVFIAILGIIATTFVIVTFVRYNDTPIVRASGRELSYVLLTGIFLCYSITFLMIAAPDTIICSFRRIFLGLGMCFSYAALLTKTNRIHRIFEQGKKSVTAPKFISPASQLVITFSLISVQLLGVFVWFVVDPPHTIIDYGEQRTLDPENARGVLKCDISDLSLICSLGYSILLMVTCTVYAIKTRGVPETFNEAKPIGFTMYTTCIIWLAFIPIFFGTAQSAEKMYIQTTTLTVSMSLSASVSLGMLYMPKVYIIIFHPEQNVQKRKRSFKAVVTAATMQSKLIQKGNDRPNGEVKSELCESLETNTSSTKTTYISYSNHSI
Metabotropic glutamate receptor 3 (Rattus norvegicus), sequence (P31422 23-879 limits assumed): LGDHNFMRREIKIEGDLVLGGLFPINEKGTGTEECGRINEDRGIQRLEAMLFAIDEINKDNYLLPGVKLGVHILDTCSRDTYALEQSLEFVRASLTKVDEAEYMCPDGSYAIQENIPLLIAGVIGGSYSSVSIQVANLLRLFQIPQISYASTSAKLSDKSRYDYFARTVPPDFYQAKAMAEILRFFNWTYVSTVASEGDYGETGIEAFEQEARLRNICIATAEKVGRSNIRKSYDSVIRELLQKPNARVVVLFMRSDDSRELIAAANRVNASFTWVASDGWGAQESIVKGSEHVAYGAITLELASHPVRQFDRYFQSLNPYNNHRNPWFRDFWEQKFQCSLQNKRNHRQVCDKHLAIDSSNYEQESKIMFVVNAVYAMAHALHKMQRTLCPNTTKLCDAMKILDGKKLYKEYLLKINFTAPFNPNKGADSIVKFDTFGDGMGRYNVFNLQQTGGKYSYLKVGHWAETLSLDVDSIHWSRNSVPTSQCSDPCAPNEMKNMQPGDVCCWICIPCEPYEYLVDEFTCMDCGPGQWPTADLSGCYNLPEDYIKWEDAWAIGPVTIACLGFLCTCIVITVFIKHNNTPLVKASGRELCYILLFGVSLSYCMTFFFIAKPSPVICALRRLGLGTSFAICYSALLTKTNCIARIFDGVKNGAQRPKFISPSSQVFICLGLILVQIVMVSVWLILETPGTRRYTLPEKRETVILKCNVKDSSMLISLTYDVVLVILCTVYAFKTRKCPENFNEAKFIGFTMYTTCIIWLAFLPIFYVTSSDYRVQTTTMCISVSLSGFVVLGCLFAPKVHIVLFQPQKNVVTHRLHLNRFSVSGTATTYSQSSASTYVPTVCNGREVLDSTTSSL

With `O=C(NC1CC(F)(F)C1)c1nsc2cc(Nc3n[nH]c4cccnc34)ccc12`, the outcome in data set [1], in data set [2], in data set [4], in data set [5] and in data set [8] was inactive. Further, on Cytochrome P450 2C9, the IC50 was over 30 µM. Moreover, the efflux ratio with P-gp [3] was 1.9. In addition, the Papp A→B with P-gp [6] was found to be 2.9 ×10⁻⁶ cm/s. For the same molecule, the mean residence time (MRT) in [7] was 8.5 h. Also, the inhibition in [9] came to 76%.
With `CC(C)(C)Cc1noc2cc(Nc3n[nH]c4nccnc34)ccc12`, in [10], the “Drug uptake(free)” value worked out at 5.8 nM. Moreover, the Cmax in data set [11] came to 62.8 ng/mL; in [14] it was 86.3 ng/mL. The AUC at 96 h in [12] is 624 ng·h/mL; in data set [13], 690 ng·h/mL. The fold induction in data set [15] was 6.4.

Values taken from ChEMBL document CHEMBL4308847, “Discovery, Structure-Activity Relationship, and Biological Characterization of a Novel Series of 6-((1 H-Pyrazolo[4,3- b]pyridin-3-yl)amino)-benzo[ d]isothiazole-3-carboxamides as Positive Allosteric Modulators of the Metabotropic Glutamate Receptor 4 (mGlu4)” (J Med Chem, 2018).
